The source made the active and inactive calls. The calls are words filed in the database; no cut-off is given here.

Broadly, the IC50 is the midpoint of a concentration-inhibition curve. Broadly, the CLint scaled is the rate of metabolic loss divided by the concentration.

Data set [1] addresses Transient receptor potential cation channel subfamily V member 4 (Rattus norvegicus) (UniProt Q9ERZ8). Briefly: Antagonist activity at recombinant rat TRPV4 expressed in HEK293 cells assessed as inhibition of 4alphaPDD-induced intracellular calcium accumulation up to 10 uM preincubated for 5 mins followed by 4alphaPDD addition by Fluo-4-AM probe-based spectrofluorimetric assay. The class given is cell-based. In outline: (§1)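 HEK-293 cells stably expressing the listed TRP channel (human TRPV1; rat TRPM8, TRPA1, TRPV2, TRPV3 or TRPV4) were Fluo-4-AM loaded (4 µM, 1 h, 25 °C) and suspended in Tyrode's buffer pH 7.4. Compound was added 5 min before agonist: icilin 0.25 µM (TRPM8), capsaicin 0.1 µM (TRPV1), AITC 100 µM (TRPA1), LPC 3 µM (TRPV2), thymol 100 µM (TRPV3), 4α-PDD 1 µM (TRPV4). Agonist alone was taken as 100%. IC50 from sigmoidal fit, at least triplicate.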
In general terms: A change in cytosolic calcium serves as a functional read-out for many receptors and channels.

The target in data set [2] is Transient receptor potential cation channel subfamily A member 1 (Rattus norvegicus, UniProt Q6RI86). As to the kind of experiment: Antagonist activity at recombinant rat TRPA1 expressed in HEK293 cells assessed as inhibition of AITC-induced intracellular calcium accumulation preincubated for 5 mins followed by AITC addition by Fluo-4-AM probe-based spectrofluorimetric assay. The data set is classed as cell-based. The gist of the method:
as §1

In data set [3] the target is Transient receptor potential cation channel subfamily M member 8 (Rattus norvegicus, UniProt Q8R455). Briefly: Agonist activity at recombinant rat TRPM8 expressed in HEK293 cells assessed as increase in intracellular calcium accumulation by Fluo-4-AM probe-based spectrofluorimetric assay. The data set is classed as cell-based. As to conditions: hek293. The gist of the method:
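HEK-293 cells stably expressing rat TRPM8 were loaded with Fluo-4-AM (4 µM, 0.02% Pluronic F-127) for 1 h at 25 °C in serum-free EMEM. They were then washed and suspended in Tyrode's buffer pH 7.4 in a stirred cuvette. [Ca2+]i fluorescence (ex 488/em 516 nm) was read before and after compound addition. Wild-type HEK-293 response was subtracted. Efficacy is expressed versus 4 µM ionomycin; EC50 comes from a sigmoidal fit.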

For data set [4], the target named is T1, Heat sensitive channel TRPV3 (Rattus norvegicus) (UniProt Q4QYD9).
T1 sequence (whole entry): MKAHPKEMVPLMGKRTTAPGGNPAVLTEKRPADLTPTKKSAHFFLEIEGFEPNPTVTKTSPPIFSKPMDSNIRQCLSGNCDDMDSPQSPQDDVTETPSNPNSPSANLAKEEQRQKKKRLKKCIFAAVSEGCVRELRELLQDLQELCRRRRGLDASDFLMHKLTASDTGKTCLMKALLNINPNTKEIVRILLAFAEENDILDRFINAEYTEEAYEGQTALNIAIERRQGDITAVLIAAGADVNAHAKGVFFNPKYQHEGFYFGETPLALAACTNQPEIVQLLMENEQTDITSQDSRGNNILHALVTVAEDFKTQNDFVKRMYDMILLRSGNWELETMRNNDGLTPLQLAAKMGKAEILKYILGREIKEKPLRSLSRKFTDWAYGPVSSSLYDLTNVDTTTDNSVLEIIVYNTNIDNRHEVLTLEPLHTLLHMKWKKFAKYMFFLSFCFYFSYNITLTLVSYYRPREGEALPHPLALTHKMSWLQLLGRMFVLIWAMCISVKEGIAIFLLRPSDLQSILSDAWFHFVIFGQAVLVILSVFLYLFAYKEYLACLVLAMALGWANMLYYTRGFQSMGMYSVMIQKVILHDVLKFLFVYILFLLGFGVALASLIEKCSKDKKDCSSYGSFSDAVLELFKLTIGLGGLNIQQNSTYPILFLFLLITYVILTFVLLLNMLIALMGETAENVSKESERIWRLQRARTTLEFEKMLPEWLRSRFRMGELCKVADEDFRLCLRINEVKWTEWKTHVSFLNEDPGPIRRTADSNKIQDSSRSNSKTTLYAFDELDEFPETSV
Briefly: Antagonist activity at recombinant rat TRPV3 expressed in HEK293 cells assessed as inhibition of thymol-induced intracellular calcium accumulation up to 10 uM preincubated for 5 mins followed by thymol addition by Fluo-4-AM probe-based spectrofluorimetric assay. The class given is cell-based. In outline:
as §1

In data set [5] the target is Transient receptor potential cation channel subfamily V member 1 (Homo sapiens, UniProt Q8NER1). Briefly: Antagonist activity at recombinant human TRPV1 expressed in HEK293 cells assessed as inhibition of capsaicin-induced intracellular calcium accumulation preincubated for 5 mins followed by capsaicin addition by Fluo-4-AM probe-based spectrofluorimetric assay. The data set is classed as cell-based. In outline: as §1
Sequence of Transient receptor potential cation channel subfamily V member 1 (Q8NER1 whole entry): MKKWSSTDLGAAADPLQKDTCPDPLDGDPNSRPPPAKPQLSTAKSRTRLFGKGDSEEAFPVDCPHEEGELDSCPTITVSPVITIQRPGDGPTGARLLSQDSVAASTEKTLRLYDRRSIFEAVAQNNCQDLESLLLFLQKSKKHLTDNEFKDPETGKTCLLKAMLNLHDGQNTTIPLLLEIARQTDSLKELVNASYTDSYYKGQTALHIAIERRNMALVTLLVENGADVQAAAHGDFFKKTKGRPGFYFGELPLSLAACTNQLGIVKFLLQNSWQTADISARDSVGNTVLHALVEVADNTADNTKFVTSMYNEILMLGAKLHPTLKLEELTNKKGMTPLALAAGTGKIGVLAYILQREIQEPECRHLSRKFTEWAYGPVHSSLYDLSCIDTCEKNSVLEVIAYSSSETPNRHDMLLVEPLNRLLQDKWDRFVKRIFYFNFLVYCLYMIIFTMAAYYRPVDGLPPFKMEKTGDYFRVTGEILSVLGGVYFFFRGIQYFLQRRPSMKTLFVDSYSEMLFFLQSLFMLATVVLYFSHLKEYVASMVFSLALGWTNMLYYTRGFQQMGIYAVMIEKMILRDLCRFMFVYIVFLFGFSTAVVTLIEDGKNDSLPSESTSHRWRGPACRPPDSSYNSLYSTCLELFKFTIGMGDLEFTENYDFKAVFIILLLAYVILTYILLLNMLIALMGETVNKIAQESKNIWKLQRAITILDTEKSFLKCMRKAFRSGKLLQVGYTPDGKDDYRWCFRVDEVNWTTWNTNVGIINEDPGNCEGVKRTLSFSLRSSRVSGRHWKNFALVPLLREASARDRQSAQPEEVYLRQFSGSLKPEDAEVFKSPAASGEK

Data set [6] deals with T2, Transient receptor potential cation channel subfamily V member 2 (Rattus norvegicus) (UniProt Q9WUD2).
T2 sequence (whole entry): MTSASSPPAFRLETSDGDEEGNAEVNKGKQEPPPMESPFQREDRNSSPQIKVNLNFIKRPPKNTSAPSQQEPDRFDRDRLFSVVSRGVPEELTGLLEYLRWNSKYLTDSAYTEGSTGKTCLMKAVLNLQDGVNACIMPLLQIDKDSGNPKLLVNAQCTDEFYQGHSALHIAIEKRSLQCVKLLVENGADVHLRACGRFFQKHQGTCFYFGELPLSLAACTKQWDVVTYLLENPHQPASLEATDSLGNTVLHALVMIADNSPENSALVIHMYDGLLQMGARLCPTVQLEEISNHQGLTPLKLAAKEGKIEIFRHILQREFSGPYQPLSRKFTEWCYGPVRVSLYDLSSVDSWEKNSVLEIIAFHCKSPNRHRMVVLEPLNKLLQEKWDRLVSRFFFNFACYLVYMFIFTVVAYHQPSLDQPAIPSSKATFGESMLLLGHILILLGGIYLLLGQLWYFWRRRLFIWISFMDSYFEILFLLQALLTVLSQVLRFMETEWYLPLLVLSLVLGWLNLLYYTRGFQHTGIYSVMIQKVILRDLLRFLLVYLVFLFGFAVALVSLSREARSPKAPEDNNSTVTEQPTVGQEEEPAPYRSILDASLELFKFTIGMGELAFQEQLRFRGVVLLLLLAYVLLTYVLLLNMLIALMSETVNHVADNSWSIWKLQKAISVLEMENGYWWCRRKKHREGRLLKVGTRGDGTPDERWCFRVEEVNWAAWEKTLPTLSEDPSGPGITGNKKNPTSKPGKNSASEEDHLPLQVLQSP
As to the kind of experiment: Antagonist activity at recombinant rat TRPV2 expressed in HEK293 cells assessed as inhibition of LPC-induced intracellular calcium accumulation up to 10 uM preincubated for 5 mins followed by LPC addition by Fluo-4-AM probe-based spectrofluorimetric assay. The class given is cell-based. The gist of the method: as §1

A short description of data set [7]: in vitro. The conditions noted are these: C57BL/6, mouse, liver microsomes. (In general: Microsomes from liver hold many membrane-bound enzymes, among them those of drug oxidation.)
Data set [8] relates to CWR22R. Briefly: Cytotoxicity against human 22Rv1 cells assessed as reduction in cell viability by measuring fluorescence gated cells at 10 uM after 72 hrs by CBNF assay (reference value: 81.3%). The class given is functional.
Data set [9] relates to LNCaP. Briefly: Cytotoxicity against human LNCAP cells assessed as reduction in cell viability by measuring fluorescence gated cells at 10 uM after 72 hrs by CBNF assay (reference value: 83.3%). The class given is functional.
Data set [10] in a line: Cytotoxicity against human PNT1A cells assessed as reduction in cell viability by measuring fluorescence gated cells at 10 uM after 72 hrs by CBNF assay (reference value: 94.1%). The data set is classed as cell-based. The conditions noted are these: read-out: Activity.

Sequence of Transient receptor potential cation channel subfamily M member 8 (Q8R455 whole entry): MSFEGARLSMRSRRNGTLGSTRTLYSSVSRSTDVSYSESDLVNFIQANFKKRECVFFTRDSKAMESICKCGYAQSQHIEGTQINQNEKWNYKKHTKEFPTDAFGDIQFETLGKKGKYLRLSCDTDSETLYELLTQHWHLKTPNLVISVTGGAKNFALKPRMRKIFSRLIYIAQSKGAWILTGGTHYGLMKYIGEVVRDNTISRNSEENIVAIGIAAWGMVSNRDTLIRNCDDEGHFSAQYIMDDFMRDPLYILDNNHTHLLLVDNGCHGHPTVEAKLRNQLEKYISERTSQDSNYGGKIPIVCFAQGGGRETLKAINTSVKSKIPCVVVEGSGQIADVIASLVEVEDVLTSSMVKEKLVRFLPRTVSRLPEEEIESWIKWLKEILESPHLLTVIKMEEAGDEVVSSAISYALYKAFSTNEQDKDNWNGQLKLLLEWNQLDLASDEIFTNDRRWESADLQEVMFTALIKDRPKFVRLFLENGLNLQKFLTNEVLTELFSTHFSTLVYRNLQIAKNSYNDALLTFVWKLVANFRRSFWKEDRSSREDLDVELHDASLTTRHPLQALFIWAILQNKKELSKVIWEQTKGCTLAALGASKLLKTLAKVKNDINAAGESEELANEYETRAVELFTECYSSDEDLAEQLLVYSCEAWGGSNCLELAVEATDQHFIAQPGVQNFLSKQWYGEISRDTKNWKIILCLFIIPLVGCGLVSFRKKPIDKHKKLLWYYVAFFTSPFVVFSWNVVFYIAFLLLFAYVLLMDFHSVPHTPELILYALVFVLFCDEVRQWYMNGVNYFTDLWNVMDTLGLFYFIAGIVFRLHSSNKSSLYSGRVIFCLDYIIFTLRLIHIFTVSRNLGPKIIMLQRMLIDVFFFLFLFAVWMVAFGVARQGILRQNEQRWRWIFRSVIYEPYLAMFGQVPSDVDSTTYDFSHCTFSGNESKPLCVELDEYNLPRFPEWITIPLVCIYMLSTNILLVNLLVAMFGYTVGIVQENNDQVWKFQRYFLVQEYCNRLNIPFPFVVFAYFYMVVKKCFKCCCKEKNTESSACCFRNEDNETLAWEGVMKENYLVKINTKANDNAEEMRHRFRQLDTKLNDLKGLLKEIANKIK
Sequence of Transient receptor potential cation channel subfamily A member 1 (Q6RI86 whole entry): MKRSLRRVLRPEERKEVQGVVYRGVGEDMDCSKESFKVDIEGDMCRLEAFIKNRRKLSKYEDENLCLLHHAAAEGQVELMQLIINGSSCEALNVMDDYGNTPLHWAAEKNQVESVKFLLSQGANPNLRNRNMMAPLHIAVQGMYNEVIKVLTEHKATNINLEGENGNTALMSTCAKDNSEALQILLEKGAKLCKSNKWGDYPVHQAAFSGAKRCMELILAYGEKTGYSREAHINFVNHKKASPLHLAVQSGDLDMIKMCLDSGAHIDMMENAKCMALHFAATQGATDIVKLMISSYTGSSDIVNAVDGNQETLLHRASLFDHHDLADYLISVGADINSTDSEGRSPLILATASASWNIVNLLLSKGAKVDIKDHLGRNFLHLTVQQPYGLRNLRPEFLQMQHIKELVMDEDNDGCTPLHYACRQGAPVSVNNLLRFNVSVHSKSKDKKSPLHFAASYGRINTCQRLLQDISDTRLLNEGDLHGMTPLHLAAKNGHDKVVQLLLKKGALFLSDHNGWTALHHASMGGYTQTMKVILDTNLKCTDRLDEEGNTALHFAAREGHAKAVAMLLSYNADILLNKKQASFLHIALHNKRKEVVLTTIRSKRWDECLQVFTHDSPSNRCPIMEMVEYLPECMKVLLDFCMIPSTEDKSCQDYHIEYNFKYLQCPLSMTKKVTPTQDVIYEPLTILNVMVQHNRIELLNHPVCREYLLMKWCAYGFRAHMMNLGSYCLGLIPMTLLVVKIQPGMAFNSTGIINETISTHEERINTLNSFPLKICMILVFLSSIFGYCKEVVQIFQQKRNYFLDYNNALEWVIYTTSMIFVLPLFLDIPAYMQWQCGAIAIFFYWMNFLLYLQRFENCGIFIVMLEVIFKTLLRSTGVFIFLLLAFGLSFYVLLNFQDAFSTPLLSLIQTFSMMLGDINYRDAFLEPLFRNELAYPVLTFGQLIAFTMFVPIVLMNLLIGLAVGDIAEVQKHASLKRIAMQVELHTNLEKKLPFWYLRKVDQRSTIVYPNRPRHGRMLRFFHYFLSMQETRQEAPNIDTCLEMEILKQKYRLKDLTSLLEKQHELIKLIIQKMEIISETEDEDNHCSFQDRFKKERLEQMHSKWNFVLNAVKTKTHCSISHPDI
Sequence of Transient receptor potential cation channel subfamily V member 4 (Rattus norvegicus) (Q9ERZ8 whole entry): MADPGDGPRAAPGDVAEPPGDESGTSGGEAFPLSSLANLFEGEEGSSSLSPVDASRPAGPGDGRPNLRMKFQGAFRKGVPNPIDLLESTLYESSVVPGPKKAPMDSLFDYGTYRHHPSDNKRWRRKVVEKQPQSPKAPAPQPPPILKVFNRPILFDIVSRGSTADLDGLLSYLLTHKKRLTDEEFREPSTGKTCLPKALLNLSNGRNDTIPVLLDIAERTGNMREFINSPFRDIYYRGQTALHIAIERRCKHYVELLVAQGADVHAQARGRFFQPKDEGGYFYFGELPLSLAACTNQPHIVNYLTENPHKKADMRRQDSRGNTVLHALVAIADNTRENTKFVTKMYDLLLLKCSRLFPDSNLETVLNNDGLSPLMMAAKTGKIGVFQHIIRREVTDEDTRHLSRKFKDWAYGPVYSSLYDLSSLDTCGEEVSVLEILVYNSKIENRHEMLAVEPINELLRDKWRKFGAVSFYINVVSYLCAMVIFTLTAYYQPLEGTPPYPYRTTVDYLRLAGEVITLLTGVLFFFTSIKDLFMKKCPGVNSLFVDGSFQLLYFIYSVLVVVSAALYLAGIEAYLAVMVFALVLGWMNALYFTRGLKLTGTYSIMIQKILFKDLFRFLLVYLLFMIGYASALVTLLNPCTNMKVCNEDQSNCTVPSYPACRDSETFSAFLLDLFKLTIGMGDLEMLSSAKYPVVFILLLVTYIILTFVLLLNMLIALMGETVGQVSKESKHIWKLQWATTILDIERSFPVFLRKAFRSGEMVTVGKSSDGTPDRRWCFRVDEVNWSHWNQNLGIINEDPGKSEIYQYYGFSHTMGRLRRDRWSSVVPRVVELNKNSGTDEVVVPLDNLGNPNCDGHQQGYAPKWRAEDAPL

Turning to `COc1cc(/C=C2\NC(=O)[C@@H]3Cc4c(OC)c(C)c(OC)c(OC)c4[C@@H](c4ccccc4)N3C2=O)c(OC)c(C)c1OC`, the inhibition entry in data set [1], in data set [4] and in data set [6] was “inactive” each time. The IC50 in data set [2] was 14.2 µM; in data set [5] it was 68.9 µM. Also, in data set [3], the EC50 entry is “Not Active”. This molecule also had a CLint scaled at 1 h, 3 µM in data set [7] of 15.6 mL/min/kg.
On to `COc1cc2c(cc1OC)[C@H](c1ccccc1)N(C(=O)N1CCc3cc(OC)c(OC)cc3[C@@H]1c1ccccc1)CC2` (racemic), for which the inhibition entry in data set [1], in [4] and in data set [6] was “inactive” each time. The values for the half-maximal inhibitory concentration (IC50) in [2] and in data set [5] were 10 µM and 53 µM, respectively. Also, the EC50 entry in data set [3] is listed as “Not Active”.
Turning to `COc1cc2c(cc1OC)[C@H](c1ccc(F)cc1)N(C(=O)N1CCc3cc(OC)c(OC)cc3[C@@H]1c1ccc(F)cc1)CC2` (racemic), the inhibition result in data set [1], in [4] and in data set [6] was “inactive” each time. Besides, the IC50 in data set [2] came out at 16.4 µM; in data set [5], 68.5 µM. For the same molecule, the EC50 result in data set [3] was “Not Active”. The Activity worked out at 82.2% in [8] and 54.4% in data set [9]. Moreover, the viability at 72 h, 10 µM in data set [10] was 92.7%. Also, in data set [7], the CLint scaled at 1 h, 3 µM amounted to 75.2 mL/min/kg.
Turning to `COc1cc2c(cc1OC)[C@H](c1ccc(Cl)cc1)N(C(=O)N1CCc3cc(OC)c(OC)cc3[C@@H]1c1ccc(Cl)cc1)CC2` (racemic), the inhibition entry in data set [1], in data set [4] and in data set [6] was “inactive” in each case. Moreover, the values for the concentration for half-maximal inhibition (IC50) in [2] and in [5] were 23.9 µM and 49.7 µM, respectively. Also, in data set [3], the EC50 entry is given as “Not Active”.

Values taken from ChEMBL document CHEMBL4477204, “Tetrahydroisoquinoline-Derived Urea and 2,5-Diketopiperazine Derivatives as Selective Antagonists of the Transient Receptor Potential Melastatin 8 (TRPM8) Channel Receptor and Antiprostate Cancer Agents” (J Med Chem, 2016).
